Assay outcomes (PubChem BioAssay)
Most compounds without a hit are left out; they make up all but 29% or so of the library.
Ecoli WT expand = growth inhibitors of wild-type E. coli, primary screen, strain BW25113, expanded library, OD600 | 98,000 compounds, 0.15% hits | AID 710, 2007 | OD600 absorbance | growth inhibition, % at 100 µM;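 active = growth inhibition above about 50% at one test dose, limit read from the data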;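 also: growth measured after 20 h incubation at 37 °C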
CYP2C9 inh = blockers of cytochrome P450 2C9 activity – biochemical, luminescence, ADME assay, primary screen; CYP2C9 Supersomes, luciferin-H conversion; inhibition, % at 5 µM; 96,000 compounds, 20% hits;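 active = blocking of liver enzyme CYP2C9 beyond about 50% at 5 µM, limit read from the data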
CYP2C19 act = human CYP2C19 activators, primary screen, biochemical, luminescence | recombinant CYP2C19, luciferin-H EGE luminescence; active compounds read high; 0 = fully inhibited enzyme, 1 = untreated enzyme | 96,000 tested, under 10 active | Cytochrome P450 2C19 (Homo sapiens), P33261 | activation factor at 5 µM;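 active = activation factor of at least 2 at 5 µM in the primary screen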
Target sequence (P33261 whole entry, looked up): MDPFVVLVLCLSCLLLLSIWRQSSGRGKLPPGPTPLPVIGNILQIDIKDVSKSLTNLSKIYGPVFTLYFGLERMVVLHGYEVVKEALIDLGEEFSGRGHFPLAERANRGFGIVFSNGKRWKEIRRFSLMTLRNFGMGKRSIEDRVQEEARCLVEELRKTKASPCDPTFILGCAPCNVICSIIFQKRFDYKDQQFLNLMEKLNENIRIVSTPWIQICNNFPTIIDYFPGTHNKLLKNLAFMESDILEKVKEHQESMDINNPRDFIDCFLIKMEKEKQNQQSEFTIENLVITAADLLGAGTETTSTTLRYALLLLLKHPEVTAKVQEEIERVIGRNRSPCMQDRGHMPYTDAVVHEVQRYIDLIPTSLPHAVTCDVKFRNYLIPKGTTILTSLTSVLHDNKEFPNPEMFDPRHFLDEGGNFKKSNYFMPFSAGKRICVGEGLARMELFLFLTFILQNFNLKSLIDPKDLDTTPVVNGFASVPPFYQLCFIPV
CYP2C19 inh = blockers of cytochrome P450 2C19 activity – biochemical, luminescence, ADME assay, primary screen; P33261; CYP2C19 Supersomes, luciferin-H EGE luminescence, 30 min; inhibition, % at 5 µM; 96,000 compounds, 21% hits; AID 778, 2007;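 active = CYP2C19 inhibition above a set limit at 5 µM in the primary screen, cut at about 50% in these data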
tolC growth inh = growth inhibitors of E. coli tolC mutant, primary screen, strain BW25113 ΔtolC::kan, 384-well; OD615; growth inhibition, % at 10 µM (by protocol); 65,000 compounds, 2.2% hits; AID 573, 2007;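 active = growth inhibition at or above a cutoff equal to the mean over every tested compound plus 3 SD, cut at about 60% in these data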;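 also: growth measured after 20 h incubation at 37 °C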
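System: E. coli ΔtolC::kan strain BW25113; Buffer or medium: LB broth supplemented with 50 µg/mL kanamycin; Compound: 10 µM final, single dose; Incubation: bacterial growth with compound for 20 h at 37 °C; Signal: A615 absorbance measurement; Evaluation: growth inhibition in percent.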
CYP2C9 activ = human CYP2C9 activators, primary screen, biochemical, luminescence | Cytochrome P450 2C9 (Homo sapiens), P11712 | recombinant CYP2C9, luciferin-H conversion; active compounds read high; factor 1 = untreated enzyme, 0 = blocked | activation factor at 5 µM | 96,000 compounds, 1.4% hits;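 active = activation factor of 2 or more for CYP2C9 at a 5 µM dose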
Of the large screens only hits and unclear results are named; the others gave an inactive call.

COC(=O)c1ccccc1NC(=O)CSc1nnc(Cc2ccc(Cl)cc2)o1	CYP2C9 inh 82, CYP2C19 inh 91
CCC(C(=O)NC1CCCC1)N(C(=O)Cn1nnc(-c2ccc(C)o2)n1)C(C)(C)C (stereo unspecified)	none
CC1(C)NC(=O)N(CC(O)CN2CCOCC2)C1=O (stereo unspecified)	CYP2C19 inh 56
COc1cc(OC)c(CN2CCN(c3ccc(F)cc3)CC2)cc1Br	CYP2C19 inh 78
O=C(OCCN1C(=O)c2ccccc2C1=O)c1cc(S(=O)(=O)N2CCOCC2)ccc1Cl	CYP2C9 inh 85.5, CYP2C19 inh 78.5
O=S(=O)(c1ccc(N2CCCC2)cc1)C(F)(F)F	none
N#Cc1ccccc1NC(=O)CSc1nnc(-c2ccccc2O)n1-c1ccccc1	CYP2C9 inh 64.4
CCC1CCCCN1Cc1ccc(OC)c(C)c1 (stereo unspecified)	none (no result: tolC growth inh)
CCC(=O)N1CCN(c2ccccc2NC(=O)COc2ccccc2Cl)CC1	CYP2C9 inh 94, CYP2C19 inh 87
O=C(NCc1ccco1)c1cc(-c2ccccc2)on1	CYP2C9 activ 2.1
O=C(N/N=C/c1cc2ccccc2nc1Cl)/C(=C/c1cccs1)NC(=O)c1ccccc1	CYP2C19 inh 80 (no result: tolC growth inh)
CCOC(=O)C(C(=O)OCC)C(Nc1ccc(Br)cc1)c1ccccc1 (stereo unspecified)	none (no result: tolC growth inh)
Cc1ccc(CNC(=O)C2CCC(=O)N2CCc2ccccc2)cc1 (stereo unspecified)	none (no result: tolC growth inh)
N#CC(C(=O)NC1CC1)c1nc2ccccc2nc1N1CCN(C/C=C/c2ccccc2)CC1 (stereo unspecified)	none
O=[N+]([O-])c1cccc(-c2nc(-c3cccs3)c(-c3cccs3)[nH]2)c1	CYP2C9 inh 58 (no result: tolC growth inh)
CCOC(=O)CSc1nc(C2CC2)nc2ccccc12	none
CC(C)N(Cc1ccccc1)S(=O)(=O)N(C)C	CYP2C19 inh 77
O=C(Nc1cccc(Cl)c1)Nc1nccs1	Ecoli WT expand 77.0, tolC growth inh 68.8
C=CCN(CC=C)c1nc2ccccc2nc1C(C#N)C(=O)OC(C)C (stereo unspecified)	none (no result: CYP2C9 inh, CYP2C19 act, CYP2C19 inh, CYP2C9 activ)
C(=N\n1cnnc1)/c1cccc(OCCOc2ccccc2)c1	CYP2C19 inh 80
CCn1c2ccccc2c2cc(NC(=O)C(C)Oc3ccc(OC)cc3)ccc21 (stereo unspecified)	CYP2C19 inh 69 (no result: tolC growth inh)
Cc1ccc2nc(N3CCN(Cc4nnnn4Cc4ccccc4)CC3)c(C#N)cc2c1	CYP2C9 inh 89, CYP2C19 inh 78
COc1ccc(-c2[nH]ncc2/C=N\NS(=O)(=O)c2ccccc2)cc1OC	CYP2C9 inh 71 (no result: tolC growth inh)
CCOC(=O)C1CCCN(CCC(=O)Nc2ccc3c(c2)CCC3)C1 (stereo unspecified)	none
Cc1noc(C)c1CSc1nnc2cc(C)c3ccccc3n12	none (no result: Ecoli WT expand)
CSCCC1NC2(C(=O)Nc3c(Cl)cccc32)[C@@H]2C(=O)N(C3CCCC3)C(=O)[C@H]12 (stereo partly specified)	none
O=C(CCCN1C(=O)CCC1=O)Nc1ccccc1F	none (no result: tolC growth inh)
CC(Sc1ccccc1)C(=O)Nc1ccc(S(=O)(=O)N2CCOCC2)cc1 (stereo unspecified)	none
O=C(NCCC1=CCCCC1)C1CCCN(S(=O)(=O)c2cnc[nH]2)C1 (stereo unspecified)	CYP2C9 inh 66, CYP2C19 inh 96
O=C(O)C1C2CCCCC2=C2CCCCC2C1C(=O)O (stereo unspecified)	none
CCOc1ccccc1C1C2C(=O)N(c3ccccc3)C(=O)C2ON1c1ccccc1 (stereo unspecified)	CYP2C9 inh 51
CCOC(=O)N1CCN(C(=O)CSCC(=O)N=c2sc3ccccc3n2C)CC1	none
N#CC(C#N)=c1ccc2c(c1)NC1(CCCCC1)N=2	CYP2C9 inh 56
COc1ccc(C)cc1NC(=O)C1CC(=O)N(Cc2ccco2)C1 (stereo unspecified)	none
O=C(CN(Cc1cccs1)C(=O)CNS(=O)(=O)c1ccc(Cl)cc1)NCc1ccco1	none (no result: tolC growth inh)
Cn1ncc(C#N)c1NC(=O)C1CC(c2ccc(Cl)cc2)=NO1 (stereo unspecified)	CYP2C19 inh 72.1 (no result: tolC growth inh)
CSCCC1NC2(C(=O)Nc3c(C)cc(Cl)cc32)[C@@H]2C(=O)N(C3CCCC3)C(=O)[C@H]12 (stereo partly specified)	CYP2C9 inh 60
COc1cc(C)nc(OCCNC(=O)COc2ccc(Cl)cc2Cl)n1	CYP2C9 inh 63, CYP2C19 inh 73
O=S(=O)(c1cccc(-c2csc(-c3cccnc3)n2)c1)N1CCCCC1	CYP2C9 inh 94, CYP2C19 inh 94
CCCCCC(=O)Nc1ccc(S(=O)(=O)Nc2nccnc2OC)cc1	none
O=C(NCc1ccco1)c1cccc2ccccc12	CYP2C9 activ 3
Cc1cc(NC(=O)c2cc(-c3cccs3)nc3ccccc23)no1	none
O=C(Nc1cccnc1)c1ccc(Oc2ccccc2)cc1	CYP2C9 inh 88.6
CCOc1ccccc1C(=O)OCC(=O)Nc1ccc(N2CCCCC2)cc1	none (no result: tolC growth inh)
CCN1CCN(CC(=O)n2c3c(c4ccccc42)CC(C)CC3)CC1 (stereo unspecified)	CYP2C19 inh 51
CCC(c1nnc(SCC(=O)Nc2ccc(C(=O)Nc3ccccc3OC)cc2)o1)N(C)C (stereo unspecified)	none
C=CCN1C(=O)/C(=C\c2cccs2)C(C(=O)OC)=C1C	none (no result: tolC growth inh)
COCCSc1nc2sc3c(c2c(=O)n1-c1ccccc1)CCN(C)C3	CYP2C19 inh 98 (no result: tolC growth inh)
CCOC(=O)c1sc2nc(C(C)C)c3c(c2c1N)CC(C)(C)OC3	CYP2C9 inh 69.3 (no result: tolC growth inh)
c1cc2c(cc1CN1CCOCC1)OCO2	none (no result: tolC growth inh)
COc1ccc(-n2c(-c3ccccc3)cc3c2CCCC3=O)cc1	CYP2C19 inh 76 (no result: tolC growth inh)
O=C(NCc1ccc2c(c1)OCO2)c1cc2c(s1)CSC2	none (no result: Ecoli WT expand, CYP2C9 inh, CYP2C19 act, CYP2C19 inh, CYP2C9 activ)
COC(=O)CN(c1ccccc1)S(=O)(=O)c1ccc(F)cc1	none (no result: CYP2C9 inh, CYP2C19 act, CYP2C19 inh, CYP2C9 activ)
COc1ccccc1NC(=O)Nc1ccnn1Cc1cccs1	CYP2C19 inh 63.0
Cc1onc(-c2ccccc2)c1C(=O)n1cccn1	none
CC(C)n1c(-c2ccc(N(C)C)cc2)nc2ccccc21	CYP2C9 inh 62, CYP2C19 inh 61
CCC(Cc1ccccc1)NC(=O)CCn1cccc1 (stereo unspecified)	CYP2C9 inh 66, CYP2C19 inh 66 (no result: tolC growth inh)
CCOc1ccc(C(=O)NCC(=O)OCC(=O)Nc2ccccc2OCC)cc1	none (no result: tolC growth inh)
CCCOc1ccc(CSc2nc3ccccc3[nH]2)cc1	CYP2C9 inh 90 (no result: tolC growth inh)
O=C1C2CC=CCC2C(=O)N1c1cccc(OS(=O)(=O)c2ccc3ccccc3c2)c1 (stereo unspecified)	none (no result: tolC growth inh)
